What was measured:
Assay type in all cases: functional
Conditions in all cases: read-out: ED50 (the source's name)
P388 = assay: Cytotoxicity against mouse P388 cells by Alamar blue assay
Method in brief: (§1)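 Cell lines from ATCC. Growth inhibition measured by Alamar Blue read-out. ED50 reported as mean ± SEM of triplicate determinations; inactivity cutoff set at ED50 > 10 μM. 5-Fluorouracil run as positive control.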

MOLT-4 = assay: Cytotoxicity against human MOLT4 cells by Alamar blue assay; method in brief: as §1
HT-29 = assay: Cytotoxicity against human HT-29 cells by Alamar blue assay; method in brief: as §1
K562 = assay: Cytotoxicity against human K562 cells by Alamar blue assay; method in brief: as §1

Row | Structure (SMILES) | EC50 (P388) [µM] | EC50 (MOLT-4) [µM] | EC50 (HT-29) [µM] | EC50 (K562) [µM]
1 | O=c1[nH]cc(F)c(=O)[nH]1 [FLUOROURACIL] | 6.2 | 7.7 | 7.7 | 21
2 | C[C@@H]1[C@H]([C@H]2OC(=O)[C@@H](C)[C@H]2C)O[C@H]2C[C@H]3[C@@H]4CCC5=CC(=O)C=C[C@]5(C)[C@H]4CC[C@]3(C)[C@@H]12 |  |  |  | 8.7
3 | C[C@H]1[C@H]2[C@H](C[C@H]3[C@@H]4CCC5=CC(=O)C=C[C@]5(C)[C@H]4CC[C@]23C)O[C@@]2(OC(=O)[C@@H](C)[C@H]2C)[C@H]1O |  | 9.9 | 7.5 | 
4 | C[C@@H]1[C@H]([C@H]2OC(=O)[C@H](C)[C@H]2C)O[C@H]2C[C@H]3[C@@H]4CCC5=CC(=O)C=C[C@]5(C)[C@H]4CC[C@]3(C)[C@@H]12 | 9.1 | 4.8 | 4.8 | 
